Data on 39 molecules can be found in PubChem BioAssay.

Each structure is given as a SMILES string. A number with no mark means an inactive call.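 How the source made its calls, unless noted: active means viability increase at or above a cutoff of the median across tested compounds plus 3 SD (cut at about 8.5% in these data, passing the limit was not always enough); inconclusive means some gains above the cutoff, reason not given; inactive means the rest.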

One assay is described as follows: Restrictive medium S. cerevisiae growth inhibition, OD615, pilot screen of yeast lifespan reduction project, restrictive growth control (AID 706;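 active means growth inhibition above a set limit, 3 SD over mean compound inhibition, in both replicates, cut at about 43% in these data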;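 further: modified DeaD lifespan yeast strain shifted to restrictive glucose medium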). The following applies: OD615, 48 h, at 10 µM, active compounds read high. The method in brief: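 Material: engineered S. cerevisiae DeaD strain / Medium: glucose-based CSMM-D restrictive medium / Compound: single dose of 10 µM compound final, 0.25% DMSO / Timing: 4 h pre-incubation, 48 h exposure at 30 °C / Technique: OD615 absorbance reading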
Regarding `CC1CCCCC1NC(=O)c1ccc(CNc2c(N3CCCC3)c(=O)c2=O)cc1` (stereo unspecified), the growth inhibition is 8.32%.

Turning to `Cc1ccc(-c2nc3cccnc3o2)cc1NC(=O)COc1ccc(Cl)cc1C`, the growth inhibition was -8.21%.

In the case of `CCCCCn1c(=O)[nH]c2c(c1=O)CCC2`, the growth inhibition is -0.545%.

Turning to `CCN(c1ccccc1)c1cc(C)nc2nc(C)nn12`, the growth inhibition was -3.25%.

On to `COc1ccc(C(=O)c2cnc(C(C)C)n2C)cc1`, for which the growth inhibition was -9.59%.

Turning to `O=C1C(C=NCc2ccco2)=C(O)c2ccccc21`, the growth inhibition is -1.76%.

In the case of `C=CCn1cc(C(=O)NCCCOC)c(=O)c2cc(S(=O)(=O)N3CCC(C)CC3)ccc21`, the growth inhibition was -19.6%.

On to `NC(=O)c1oc2ccccc2c1NC(=O)CCc1ccccc1`, for which the growth inhibition is 2.84%.

On to `CCCSc1nc2c(c(=O)n1CC)SC(C)C2` (stereo unspecified), for which the growth inhibition was -13%.

In the case of `CCOC(=O)Cn1c(=O)oc2cc(S(=O)(=O)Nc3ccc(F)cc3)ccc21`, the growth inhibition is -3.97%.

As to `COc1ccc(CCNC(=O)CSc2nnnn2-c2ccccc2)cc1`, the growth inhibition was -9.2%.

In the case of `CCn1cc(C2=NC(C(C)C)CO2)c2ccccc21` (stereo unspecified), the growth inhibition was -6.49%.

Consider `O=C(Cn1cnc2c(cnn2-c2ccccc2)c1=O)N1CCOCC1`, for which the growth inhibition was -3.03%.

As for `COc1ccc(N(CC(=O)Nc2ccc3c(c2)OCCO3)S(=O)(=O)c2c(C)nn(C)c2C)cc1`, the growth inhibition is -19.9%.

In the case of `COC(=O)C1=C(C)N(C)C(C)=C(C(=O)OC)C1c1ccsc1`, the growth inhibition is -6.81%.

In the case of `O=c1c2c3c(sc2nc2n1CCCCC2)CCCC3`, the growth inhibition was -15.5%.

Regarding `CCN=C(NCC)SC1CC(=O)N(c2cccc(OC)c2)C1=O` (stereo unspecified), the growth inhibition was 1.56%.

As to `CCOC(=O)N1CCN(C(=O)c2cc3cc(Br)ccc3oc2=O)CC1`, the growth inhibition is -17.6%.

Regarding `Cc1cc(NC(=O)C2CC(c3ccc(F)cc3)=NO2)no1` (stereo unspecified), the growth inhibition is -0.655%.

Turning to `Cc1nnc(NC(=O)CSc2nnc(Cc3cccn3C)n2-c2cccc(C(F)(F)F)c2)s1`, the growth inhibition was 13.7%.

With `O=C(c1cncc(Br)c1)N1CCN(c2ccc(N3CCOCC3)nn2)CC1`, the growth inhibition is 8.3%.

In the case of `Cc1nnc2ccc(N3CCN(C(=O)c4ccccc4)CC3)nn12`, the growth inhibition is 5.48%.

Another assay is described as follows: viability gain of MRP-1-high H69AR cells under doxorubicin, pilot screen, MRP-1 activator project, CellTiter-Glo, duplicate (AID 807).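 Further: compound pretreatment 18-22 h then 72 h combined with doxorubicin; 0% = doxorubicin alone and 100% = vehicle without doxorubicin.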 The following applies: H69AR viability with doxorubicin, CellTiter-Glo luminescence; at 10 µM; active compounds read high. In general terms: ATP-based viability assays read luminescence as a measure of living cells.
Regarding `Cc1ncc(CO)c2cc(S(=O)(=O)c3ccc(F)cc3)c(=O)oc12`, the viability increase was -0.48%.

As to `CCC(SCC(=O)OC)C(=O)Nc1nnc(C(C)C)s1` (stereo unspecified), the viability increase was -1.27%.

For `C=CCOC(=O)C1=C(C)NC(C)=C(C(=O)OCC=C)C1c1ccc(O)cc1`, the viability increase is -4.51%.

As for `CC(=O)c1ccc(OCC(O)CN2CCOCC2)cc1` (stereo unspecified), the viability increase is 0.28%.

In the case of `CCOc1cc(-c2nc(-c3ccncc3)no2)cc(OCC)c1OCC`, the viability increase was -5.6%.

Regarding `O=C1CC(c2cccs2)CC(O)=C1C=NCCN1CCNCC1` (stereo unspecified), the viability increase was -0.54%.

On to `OC(COc1ccc2ccccc2c1)CN1CCN(c2ccc(F)cc2)CC1` (stereo unspecified), for which the viability increase is -4.36%.

`O=C(Nc1ccc(SC(F)F)cc1)C1=COCCO1`: the viability increase was 2.59%.

`COc1ccc(NS(=O)(=O)c2ccc3c(c2)oc(=O)n3C)c(OC)c1`: the viability increase is 0.13%.

Turning to `COc1ccccc1C1CC(=O)NC(SCC(=O)Nc2ccccc2)=C1C#N` (stereo unspecified), the viability increase is 1.09%.

With `CC(=O)Nc1ccccc1NC(=O)C(F)(F)F`, the viability increase is -1.16%.

`CCOC(=O)C1=C(C)S/C(=C\N(C)C)C1=O`: the viability increase is -0.78%.

Take `Cc1ccc(-n2nnc3c(=O)n(CC(=O)NCc4ccco4)cnc32)cc1`: the viability increase is -4.35%.

As for `O=C(Cn1c(=O)sc2ccccc21)N1CCOCC1`, the viability increase was -1.06%.

Take `CCOCCOC(=O)C1=C(C)NC2=C(C(=O)CC(c3cccs3)C2)C1c1ccsc1` (stereo unspecified): the viability increase was -1.94%.

Take `CC1CC(C)CN(CCCNC(=O)Cn2ncc3c(=O)oc4ccccc4c32)C1` (stereo unspecified): the viability increase is -1.86%.

For `CCC(C#CCN1CCCCC1)(CC)OCCC#N`, the viability increase was -1.94%.

Take `CC1CCCCC1NC(=O)c1ccc(CNc2c(N3CCCC3)c(=O)c2=O)cc1` (stereo unspecified): the viability increase is -0.12%.

For the molecule `Cc1ccc(-c2nc3cccnc3o2)cc1NC(=O)COc1ccc(Cl)cc1C`, the viability increase was -8.36%.

As to `CCCCCn1c(=O)[nH]c2c(c1=O)CCC2`, the viability increase was 1.82%.

Take `CCN(c1ccccc1)c1cc(C)nc2nc(C)nn12`: the viability increase was -3.84%.

For `COc1ccc(C(=O)c2cnc(C(C)C)n2C)cc1`, the viability increase was 2.12%.

For `O=C1C(C=NCc2ccco2)=C(O)c2ccccc21`, the viability increase is -3.09%.

With `C=CCn1cc(C(=O)NCCCOC)c(=O)c2cc(S(=O)(=O)N3CCC(C)CC3)ccc21`, the viability increase was -3.54%.

On to `NC(=O)c1oc2ccccc2c1NC(=O)CCc1ccccc1`, for which the viability increase is -2.96%.

In the case of `CCCSc1nc2c(c(=O)n1CC)SC(C)C2` (stereo unspecified), the viability increase was -2.02%.

With `CCOC(=O)Cn1c(=O)oc2cc(S(=O)(=O)Nc3ccc(F)cc3)ccc21`, the viability increase was 0.5%.

For `COc1ccc(CCNC(=O)CSc2nnnn2-c2ccccc2)cc1`, the viability increase was -2.24%.

`CCn1cc(C2=NC(C(C)C)CO2)c2ccccc21` (stereo unspecified): the viability increase is -2.74%.

In the case of `O=C(Cn1cnc2c(cnn2-c2ccccc2)c1=O)N1CCOCC1`, the viability increase is -0.44%.

With `COc1ccc(N(CC(=O)Nc2ccc3c(c2)OCCO3)S(=O)(=O)c2c(C)nn(C)c2C)cc1`, the viability increase was -2.36%.

For the molecule `COC(=O)C1=C(C)N(C)C(C)=C(C(=O)OC)C1c1ccsc1`, the viability increase is -2.96%.

For `O=c1c2c3c(sc2nc2n1CCCCC2)CCCC3`, the viability increase is -1.02%.

Regarding `CCN=C(NCC)SC1CC(=O)N(c2cccc(OC)c2)C1=O` (stereo unspecified), the viability increase was -1.43%.

`CCOC(=O)N1CCN(C(=O)c2cc3cc(Br)ccc3oc2=O)CC1`: the viability increase is -3.3%.

Take `Cc1cc(NC(=O)C2CC(c3ccc(F)cc3)=NO2)no1` (stereo unspecified): the viability increase was -0.18%.

Consider `Cc1nnc(NC(=O)CSc2nnc(Cc3cccn3C)n2-c2cccc(C(F)(F)F)c2)s1`, for which the viability increase was -3.3%.

Consider `O=C(c1cncc(Br)c1)N1CCN(c2ccc(N3CCOCC3)nn2)CC1`, for which the viability increase is -2.32%.

On to `Cc1nnc2ccc(N3CCN(C(=O)c4ccccc4)CC3)nn12`, for which the viability increase was 0.13%.
